Laboratory results as given in article PMC2217204 (The Journal of General Physiology, 2000).
Where “and” joins values, the source holds several entries; their conditions need not be identical. Equal values may be shown once. Read-outs that look alike come from different tables or passages of the source. Each block holds one compound with its values, some of them ahead of it.

Experiments:
[1] = molecular target: T1, KACh channel (Rattus norvegicus, UniProt P48548+P63251); assay type: cell-based; conditions: for IC50 / K 1/2 (effect on ATP-dependent gating of KACh channel): atrial inside-out patches, 100 μM GTP and 4 mM ATP, lipid 0.1, 1, 3, 10 and 30 μM, n = 3 each; for reversal of inhibition of ATP-dependent gating: fatty acid–free albumin 50 μg/ml
T1 sequence (P63251 1-501): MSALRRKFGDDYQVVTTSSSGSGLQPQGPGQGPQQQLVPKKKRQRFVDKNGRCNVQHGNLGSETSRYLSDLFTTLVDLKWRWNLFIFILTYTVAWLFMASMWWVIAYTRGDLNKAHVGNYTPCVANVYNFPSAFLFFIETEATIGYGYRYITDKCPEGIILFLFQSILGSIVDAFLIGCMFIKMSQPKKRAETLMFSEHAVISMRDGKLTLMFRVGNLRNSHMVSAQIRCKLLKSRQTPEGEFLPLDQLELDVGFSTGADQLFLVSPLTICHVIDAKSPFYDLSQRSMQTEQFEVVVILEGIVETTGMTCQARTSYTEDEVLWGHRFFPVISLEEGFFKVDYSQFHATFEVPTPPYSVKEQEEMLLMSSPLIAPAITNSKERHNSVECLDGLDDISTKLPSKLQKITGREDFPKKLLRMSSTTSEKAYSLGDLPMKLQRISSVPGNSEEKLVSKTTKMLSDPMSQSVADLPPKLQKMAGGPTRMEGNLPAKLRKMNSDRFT
T1 sequence (P48548 1-419): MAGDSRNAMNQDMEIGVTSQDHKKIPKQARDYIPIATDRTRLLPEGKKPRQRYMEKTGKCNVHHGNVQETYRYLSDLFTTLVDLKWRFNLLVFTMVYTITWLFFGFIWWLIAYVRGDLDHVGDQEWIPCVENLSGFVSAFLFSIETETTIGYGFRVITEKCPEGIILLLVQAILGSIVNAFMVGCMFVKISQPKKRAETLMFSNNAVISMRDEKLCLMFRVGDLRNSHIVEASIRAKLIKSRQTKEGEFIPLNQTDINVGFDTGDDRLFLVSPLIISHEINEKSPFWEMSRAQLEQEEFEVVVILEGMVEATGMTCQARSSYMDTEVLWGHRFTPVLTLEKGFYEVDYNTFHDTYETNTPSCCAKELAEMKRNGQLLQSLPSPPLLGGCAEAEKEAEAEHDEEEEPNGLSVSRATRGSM

[2] = tested on: K1 channel; test: ATP-activated background K1 channel, atrial inside-out patches; assay type: cell-based, rat; conditions: 4 mM ATP in bath, inside-out atrial patch
[3] = molecular target: T1, KACh channel; assay type: cell-based; conditions: 4 mM ATP with 100 μM GTP in pipette, 10 μM ACh, outside-out
Procedure, shortened: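 Cultured atrial myocytes from 1-day-old rats; outside-out patches at −60 mV, 24–26°C. Pipette held […] 100 μM GTP, GTP plus 4 mM ATP, or these plus atrial cytosolic fraction (5 mg protein/ml). Symmetrical 140 mM KCl, 0.5 mM MgCl2, 5 mM EGTA, 10 mM HEPES, pH 7.2. nPo from 1–2 min of recording.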

[4] = molecular target: T1, KACh channel; assay type: cell-based
Procedure, shortened: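 Inside-out patches from cultured newborn-rat atrial cells, 10 μM ACh in pipette, −60 mV, 24–26°C. Channels were activated by 100 μM GTP in the bath, then 4 mM ATP was added, with free Mg2+ held at 0.5 mM. nPo from 1–2 min of recording. Open and closed times came from maximum-likelihood fits of idealized records to schemes with 2–3 closed and two open states, using patches with ≤4 open levels.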

[5] = molecular target: T1, KACh channel; conditions: cited from earlier work; for effect on KACh channel activity: physiological concentrations, ref Hong et al. 1996
[6] = molecular target: T1, KACh channel; assay type: cell-based; conditions: for τo1: 100 μM phospholipid, inside-out, n = 3
[7] = molecular target: KATP channel (Rattus norvegicus, UniProt P70673); test: KATP channel, inside-out patches from adult rat ventricular cells; assay type: cell-based; conditions: PIP2 applied soon after patch excision
Procedure, shortened: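 KATP channels that appeared on forming inside-out patches were tested with 5 μM arachidonic acid on the cytoplasmic side. In some patches channels were first allowed to run down, then briefly exposed to 3 mM ATP to reactivate them before fatty acid was applied. Recordings were at 24–26°C; 2 μM was also tested (n = 3).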

[8] = K 1/2 (effect on ATP-dependent gating of KACh channel)
[9] = read-out: K 1/2 (effect on ATP-dependent gating of KACh channel)

Sequence of KATP channel (P70673 whole entry): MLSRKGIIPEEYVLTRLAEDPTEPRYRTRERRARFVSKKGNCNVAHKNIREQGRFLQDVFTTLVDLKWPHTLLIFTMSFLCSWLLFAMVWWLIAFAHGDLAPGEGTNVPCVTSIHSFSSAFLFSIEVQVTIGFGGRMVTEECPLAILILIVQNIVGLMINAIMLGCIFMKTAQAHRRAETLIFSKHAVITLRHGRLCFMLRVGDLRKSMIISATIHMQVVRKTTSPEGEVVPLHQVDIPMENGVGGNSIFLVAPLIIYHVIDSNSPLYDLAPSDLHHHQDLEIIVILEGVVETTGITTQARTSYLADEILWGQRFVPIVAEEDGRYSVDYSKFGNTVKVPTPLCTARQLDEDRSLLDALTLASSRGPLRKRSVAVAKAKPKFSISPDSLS
Sequence of KATP channel (Q63563 whole entry partner): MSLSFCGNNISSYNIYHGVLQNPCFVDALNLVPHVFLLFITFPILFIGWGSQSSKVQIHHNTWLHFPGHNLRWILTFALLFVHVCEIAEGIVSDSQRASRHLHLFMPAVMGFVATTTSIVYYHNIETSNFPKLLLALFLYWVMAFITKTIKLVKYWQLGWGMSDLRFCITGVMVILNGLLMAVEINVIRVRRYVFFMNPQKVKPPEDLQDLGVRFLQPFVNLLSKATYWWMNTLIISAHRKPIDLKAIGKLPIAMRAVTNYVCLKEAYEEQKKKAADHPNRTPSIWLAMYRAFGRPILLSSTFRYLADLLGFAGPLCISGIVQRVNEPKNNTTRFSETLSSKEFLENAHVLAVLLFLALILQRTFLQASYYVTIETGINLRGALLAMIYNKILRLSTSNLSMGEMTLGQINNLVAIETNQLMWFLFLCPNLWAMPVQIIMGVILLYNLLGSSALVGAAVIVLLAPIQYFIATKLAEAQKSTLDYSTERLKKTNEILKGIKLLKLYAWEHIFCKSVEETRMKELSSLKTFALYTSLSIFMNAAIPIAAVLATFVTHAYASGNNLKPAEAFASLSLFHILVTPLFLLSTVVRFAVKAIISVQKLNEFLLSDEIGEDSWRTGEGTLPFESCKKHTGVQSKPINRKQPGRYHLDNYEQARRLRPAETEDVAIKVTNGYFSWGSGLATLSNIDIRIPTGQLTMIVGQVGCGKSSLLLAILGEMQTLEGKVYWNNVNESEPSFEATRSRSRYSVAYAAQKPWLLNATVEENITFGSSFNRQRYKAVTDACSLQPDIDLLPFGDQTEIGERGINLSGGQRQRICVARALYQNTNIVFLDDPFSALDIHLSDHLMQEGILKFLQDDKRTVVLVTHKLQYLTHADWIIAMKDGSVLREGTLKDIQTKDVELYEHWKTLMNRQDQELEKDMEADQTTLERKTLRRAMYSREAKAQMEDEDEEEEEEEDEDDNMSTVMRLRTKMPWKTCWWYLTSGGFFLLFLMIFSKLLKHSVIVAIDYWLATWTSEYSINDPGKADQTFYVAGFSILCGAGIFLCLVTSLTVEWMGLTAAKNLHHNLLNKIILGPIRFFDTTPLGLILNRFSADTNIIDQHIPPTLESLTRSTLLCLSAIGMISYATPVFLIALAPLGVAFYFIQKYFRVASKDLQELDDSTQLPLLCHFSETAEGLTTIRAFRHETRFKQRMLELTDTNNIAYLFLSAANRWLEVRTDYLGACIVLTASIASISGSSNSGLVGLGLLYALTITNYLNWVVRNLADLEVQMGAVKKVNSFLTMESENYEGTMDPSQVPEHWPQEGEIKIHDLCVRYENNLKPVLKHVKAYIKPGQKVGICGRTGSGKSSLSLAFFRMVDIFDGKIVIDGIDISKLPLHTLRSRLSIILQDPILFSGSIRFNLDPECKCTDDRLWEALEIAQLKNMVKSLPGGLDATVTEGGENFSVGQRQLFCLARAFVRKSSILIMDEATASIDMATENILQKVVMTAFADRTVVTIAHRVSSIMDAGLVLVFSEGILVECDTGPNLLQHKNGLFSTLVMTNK

IC50 [1, 8]: 2.8 ± 0.4 µM
Compound: CCCCCCCC(=O)OCC(CO)OC(=O)CCCCCCC (stereo not drawn) [1,2-dioctanoylglycerol]

IC50 [1, 8]: 21 ± 3 µM
Compound: CCCCCCCC/C=C\CCCCCCCC(=O)OCC(CO)OC(=O)CCCCCCC/C=C\CCCCCCCC (stereo not drawn) [1,2-dioleoylglycerol]

IC50 [1, 8]: 8.4 ± 2.2 µM
Compound: CCCCC/C=C\C/C=C\CCCCCCCC(=O)OCC(O)CO (stereo not drawn) [1-monolinoleoylglycerol]

IC50 [1, 8]: 42 ± 6 µM
Compound: CCCCCCCC/C=C\CCCCCCCC(=O)OCC(O)CO (stereo not drawn) [1-monooleoylglycerol]

IC50 [1, 8]: 52 ± 7 µM
Compound: CCCCCC/C=C\CCCCCCCC(=O)OCC(O)CO (stereo not drawn) [1-monopalmitoleoylglycerol]

IC50 [1, 8]: 22 ± 3 µM
Compound: CCCCCCCC/C=C\CCCCCCCC(=O)OCC(CO)OC(C)=O (stereo not drawn) [1-oleoyl-2-acetylglycerol]

K 1/2 (effect on ATP-dependent gating of KACh channel) [1]: No effect
Compound: CCCCC/C=C\C/C=C\C/C=C\C/C=C\CCCC(=O)O[C@@H](CO)COC(=O)CCCCCCCCCCCCCCCCC [1-stearoyl-2-arachidonoyl-sn-glycerol]

K 1/2 (effect on ATP-dependent gating of KACh channel) [1]: No effect
Compound: CCCCC/C=C\C/C=C\CCCCCCCC(=O)O[C@@H](CO)COC(=O)CCCCCCCCCCCCCCCCC [1-stearoyl-2-linoleoyl-sn-glycerol]

IC50 [1, 8]: 48 ± 8 µM
Compound: CCCCCCCC/C=C\CCCCCCCC(=O)OC(CO)CO [2-monooleoylglycerol]

channel activity (nPo) with ATP versus without [3]: approximately fivefold higher
increase in nPo ([4]; 4 mM ATP added to GTP, inside-out patches): approximately fivefold increase
mean closed time of long closings (C1) ([4]; 4 mM ATP, inside-out patches): 62 ms
Hill coefficient of [ATP]–nPo relationship ([4]; n = 3): 1.9 ± 0.2
Compound: Nc1ncnc2c1ncn2[C@@H]1O[C@H](COP(=O)(O)OP(=O)(O)OP(=O)(O)O)[C@@H](O)[C@H]1O [ATP]
activation of K1 channel [2]: quickly activated

IC50 [1, 9]: 12 ± 3 µM
Compound: CCCCC/C=C\C/C=C\C/C=C\C/C=C\CCCC(=O)OC [Arachidonic acid methyl ester]

IC50 [1, 9]: 44 ± 7 µM
Compound: CCCCC/C=C\C/C=C\C/C=C\C/C=C\CCCCO [Arachidonyl alcohol]

Compound: [Ca+2] [Ca^2+]
effect on open time constant of the KACh channel ([5]; at concentrations above 30 μM, ref Kim 1991): decreased
effect on KACh channel activity [5]: no significant effect

K 1/2 (effect on ATP-dependent gating of KACh channel) [1]: No effect
Compound: CCCCCCCC(=O)O [Caprylic acid (8:0), Caprylic acid]

K 1/2 (effect on ATP-dependent gating of KACh channel) [1]: No effect
Compound: CCCCCCCCCCCCCC=CC(O)C(CO)NC(C)=O (stereo not drawn) [Ceramide (C-2)]

IC50 [1, 8]: 1.4 ± 0.2 µM
Compound: CC/C=C\C/C=C\C/C=C\C/C=C\C/C=C\C/C=C\CCC(=O)O [Docosahexaenoic acid [22:6 (n-3)], Docosahexaenoic acid]

IC50 [1, 8]: 5.6 ± 2.2 µM
Compound: CC/C=C\C/C=C\C/C=C\C/C=C\C/C=C\CCCC(=O)O [Eicosapentaenoic acid [20:5 (n-3)], Eicosapentaenoic acid]

IC50 [1, 8]: 21.6 ± 4.8 µM
Compound: CCCCCCCC/C=C/CCCCCCCC(=O)O [Elaidic acid [t-18:1 (n-9)], Elaidic acid]

K 1/2 (effect on ATP-dependent gating of KACh channel) [1]: No effect
Compound: OCC(O)CO [Glycerol]

K 1/2 (effect on ATP-dependent gating of KACh channel) [1]: No effect
Compound: O=P(O)(O)OCC(O)CO (stereo not drawn) [Glycerophosphate]

K 1/2 (effect on ATP-dependent gating of KACh channel) [1]: No effect
Compound: CCCCC/C=C\C\C=C/C=C/C=C/[C@@H](SC[C@H](NC(=O)CC[C@H](N)C(=O)O)C(=O)NCC(=O)O)[C@@H](O)CCCC(=O)O [Leukotriene C4]

IC50 [1, 9]: 3.2 ± 0.6 µM
Compound: CCCCC/C=C/C/C=C/CCCCCCCC(=O)O [Linoelaidic acid [t,t-18:2 (n-6)], Linoelaidic acid]

IC50 [1, 9]: 12.5 ± 2.1 µM
Compound: CCCCCCCC/C=C\CCCCCCCCCCCCCC(=O)O [Nervonic acid [24:1 (n-9)], Nervonic acid]

inhibition of ATP-dependent gating, extracellular application ([1]; 5 μM in the pipette solution (extracellular), after 5 min, n = 4 each): did not inhibit
Hill coefficient of inhibition ([1]; ATP-modified KACh channels, inside-out): ~2
IC50 [1, 8]: 1.5 ± 0.2 µM
inhibition at 50 µM ([1]; read-out: partial inhibition of ATP-dependent gating, extracellular application): 65 ± 6%
effect on PIP2-dependent gating of KACh channel ([6]; 2 μM fatty acid applied with 30 μM PIP2): inhibited
Compound: CCCCCCCC/C=C\CCCCCCCC(=O)O [Oleic acid [18:1 (n-9)], Oleic acid]
inhibitory potency after incubation ([1]; room temperature or 37°C for 30 min): reduced their inhibitory potency significantly

K 1/2 (effect on ATP-dependent gating of KACh channel) [1]: No effect
Compound: CCCCCCCCCCCCCCCC(=O)O [Palmitic acid (16:0), Palmitic acid]

IC50 [1, 8]: 10.5 ± 2.4 µM
Compound: CCCCCC/C=C\CCCCCCCC(=O)O [Palmitoleic acid [16:1 (n-7)], Palmitoleic acid]

Compound: CCCCCCCCCCCCCC(=O)O[C@@H]1[C@@H](C)[C@@]2(O)[C@@H](C=C(CO)C[C@]3(O)C(=O)C(C)=C[C@@H]23)[C@@H]2C(C)(C)[C@]12OC(C)=O [Phorbol myristate acetate]
K 1/2 (effect on ATP-dependent gating of KACh channel) [1]: No effect

K 1/2 (effect on ATP-dependent gating of KACh channel) [1]: No effect
Compound: CCCCC[C@H](O)/C=C/[C@H]1[C@H](O)CC(=O)[C@@H]1CCCCCCC(=O)O [Prostaglandin E1]

K 1/2 (effect on ATP-dependent gating of KACh channel) [1]: No effect
Compound: NCCCCNCCCN [Spermidine]

K 1/2 (effect on ATP-dependent gating of KACh channel) [1]: No effect
Compound: NCCCNCCCCNCCCN [Spermine]

K 1/2 (effect on ATP-dependent gating of KACh channel) [1]: No effect
Compound: CCCCCCCCCCCCC/C=C/[C@@H](O)[C@@H](N)CO [Sphingosine (D-form), Sphingosine]

K 1/2 (effect on ATP-dependent gating of KACh channel) [1]: No effect
Compound: CCCCCCCCCCCCCCCCCC(=O)O [Stearic acid (18:0), Stearic acid]

Compound: Nc1nc2c(ncn2[C@@H]2O[C@@H]3COP(=O)(O)O[C@H]3[C@H]2O)c(=O)[nH]1 [cGMP]
effect on KACh channel activity [5]: no significant effect

Compound: O=P(O)(O)O[C@@H]1[C@H](O)[C@H](O)[C@@H](OP(=O)(O)O)[C@H](OP(=O)(O)O)[C@H]1O [inositol trisphosphate]
effect on KACh channel activity [5]: no significant effect

IC50 [1, 9]: 6.2 ± 0.8 µM
Compound: CC/C=C\C/C=C\C/C=C\CCCCCCCC(=O)O [α-linolenic acid [18:3 (n-3)], α-linolenic acid]

K 1/2 (effect on ATP-dependent gating of KACh channel) [1]: No effect
Compound: Lysophosphatidylethanolamine

Compound: Phosphatidylserine
K 1/2 (effect on ATP-dependent gating of KACh channel) [1]: No effect

reversal of inhibition of ATP-dependent gating [1]: almost complete reversal
reversal of inhibition of ATP-dependent gating ([1]; listed as fatty acid-free albumin): completely remove
Compound: albumin: fatty acid–free bovine serum albumin

Compound: phosphatidylcholine
τo1 [6]: 2.5 ± 0.6 ms

τo1 [6]: 2.8 ± 0.5 ms
Compound: phosphatidylethanolamine

open time constant of second open state ([6]; 30 μM PIP2 after GTPγS (100 μM) activation): 2.6 ± 0.3 ms and 2.6 ms
increase in channel activity ([6]; 30 μM PIP2 after GTPγS activation): approximately twofold increase
effect on rundown of KATP channels [7]: prevented rundown
Compound: phosphatidylinositol-4,5-bisphosphate [PIP2]
